pIC50: −log10 of the molar value. Calls of active or inactive are those of the source. The calls are words filed in the database; no cut-off is given here.
Key:
[1] = system: Mus musculus; experiment: Antiallergic activity in house dust mite-induced allergic airway disease BALB/c mouse model assessed as reduction in lymphocyte level in bronchoalveolar lavage fluid at 40 mg/kg, po after 72 hrs of HDM challenge; format: functional, organism-based; design: dose 40 mg/kg; settings: Lung
Outline: (§1)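 BALB/c mice given house dust mite intratracheally via a catheter passed through the vocal cords. Test article 40 mg/kg orally once daily; dexamethasone 1 mg/kg ip once daily as reference. Total and differential BAL cells (eosinophils, macrophages, lymphocytes, neutrophils) counted 72 h after HDM challenge. Mean ± SEM, Mann–Whitney U test.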

[2] = Clearance in dog at 2 mg/kg, iv; format: ADME, organism-based, Canis lupus familiaris; design: dose 2 mg/kg, route intravenous; settings: in vivo
Outline: (§2)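 Single intravenous dose of 2 mg/kg and single oral dose of 10 mg/kg, given separately, in rat, dog and monkey. Clearance and half-life taken from the iv arm; Cmax from the oral arm.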

[3] = system: Ovis aries; experiment: Inhibition of allergen-induced mucociliary clearance in sheep assessed as tracheal mucus velocity at 3 mg/kg, iv measured at 8 hrs (reference value: 47%); format: functional; settings: Trachea
Outline: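 Five sheep received 3 mg/kg iv around allergen challenge. Tracheal mucus velocity measured at 4 h and 8 h and expressed as % of baseline.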

[4] = Cmax in rat at 10 mg/kg, po; format: ADME, organism-based; design: dose 10 mg/kg, route oral; settings: in vivo; outline: as §2
[5] = Cmax in monkey at 10 mg/kg, po; format: ADME, organism-based, Macaca mulatta; design: dose 10 mg/kg, route oral; settings: rhesus monkey, in vivo; outline: as §2
[6] = Permeability in human Caco2 cells at pH 6.5; settings: Caco-2, pH 6.5
[7] = Volume of distribution at steady state in dog at 2 mg/kg, iv; format: ADME, organism-based, Canis lupus familiaris; design: dose 2 mg/kg, route intravenous; settings: in vivo, read-out: Vdss
[8] = Half life in rat at 2 mg/kg, iv; format: ADME, organism-based; design: dose 2 mg/kg, route intravenous; settings: in vivo; outline: as §2
[9] = molecular target: T1, Thromboxane A2 receptor (Homo sapiens, UniProt P21731); experiment: Antagonist activity at TXA2 receptor (unknown origin) by FRET assay
T1 sequence (P21731 whole entry): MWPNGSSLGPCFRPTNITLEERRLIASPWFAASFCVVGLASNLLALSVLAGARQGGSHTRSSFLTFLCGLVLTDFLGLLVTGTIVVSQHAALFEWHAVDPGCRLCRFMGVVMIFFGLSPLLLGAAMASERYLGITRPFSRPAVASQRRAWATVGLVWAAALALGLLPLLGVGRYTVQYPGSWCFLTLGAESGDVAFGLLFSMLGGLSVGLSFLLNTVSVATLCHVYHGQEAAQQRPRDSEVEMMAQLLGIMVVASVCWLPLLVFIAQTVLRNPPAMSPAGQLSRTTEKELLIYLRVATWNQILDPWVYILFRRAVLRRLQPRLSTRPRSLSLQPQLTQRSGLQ

[10] = system: Rattus norvegicus; experiment: Oral bioavailability; settings: in vivo
[11] = molecular target: Voltage-gated inwardly rectifying potassium channel KCNH2 (Homo sapiens, UniProt Q12809); experiment: Inhibition of human ERG channel at 33 uM
Chain of Voltage-gated inwardly rectifying potassium channel KCNH2 (Q12809 whole entry): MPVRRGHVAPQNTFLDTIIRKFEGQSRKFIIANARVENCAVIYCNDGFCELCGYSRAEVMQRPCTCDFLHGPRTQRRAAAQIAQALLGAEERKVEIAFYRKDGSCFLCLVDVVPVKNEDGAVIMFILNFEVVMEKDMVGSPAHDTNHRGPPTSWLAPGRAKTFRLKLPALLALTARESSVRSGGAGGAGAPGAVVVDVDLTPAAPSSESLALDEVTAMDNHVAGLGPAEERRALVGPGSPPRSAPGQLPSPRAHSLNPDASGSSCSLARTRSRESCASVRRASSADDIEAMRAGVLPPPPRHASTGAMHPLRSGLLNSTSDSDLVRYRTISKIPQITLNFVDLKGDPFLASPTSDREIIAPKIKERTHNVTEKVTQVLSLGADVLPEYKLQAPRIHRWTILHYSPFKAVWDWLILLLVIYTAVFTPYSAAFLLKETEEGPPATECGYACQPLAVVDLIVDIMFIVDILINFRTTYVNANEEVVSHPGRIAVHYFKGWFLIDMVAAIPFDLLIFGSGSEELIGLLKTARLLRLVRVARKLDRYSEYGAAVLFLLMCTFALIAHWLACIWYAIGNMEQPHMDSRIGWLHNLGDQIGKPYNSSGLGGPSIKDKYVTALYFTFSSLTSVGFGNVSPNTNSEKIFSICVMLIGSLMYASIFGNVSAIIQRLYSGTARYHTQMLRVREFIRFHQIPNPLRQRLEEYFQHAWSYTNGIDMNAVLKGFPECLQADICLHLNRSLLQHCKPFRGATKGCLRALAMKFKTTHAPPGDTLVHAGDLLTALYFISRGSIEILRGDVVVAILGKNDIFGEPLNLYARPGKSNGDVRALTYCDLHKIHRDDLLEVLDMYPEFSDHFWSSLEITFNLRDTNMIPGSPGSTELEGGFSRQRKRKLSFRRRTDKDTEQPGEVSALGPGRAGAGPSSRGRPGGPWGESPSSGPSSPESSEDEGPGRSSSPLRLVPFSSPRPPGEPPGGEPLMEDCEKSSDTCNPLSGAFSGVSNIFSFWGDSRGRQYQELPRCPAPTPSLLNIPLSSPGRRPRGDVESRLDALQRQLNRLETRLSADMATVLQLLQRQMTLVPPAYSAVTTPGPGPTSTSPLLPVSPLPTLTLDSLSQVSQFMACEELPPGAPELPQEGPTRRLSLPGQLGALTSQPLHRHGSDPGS

[12] = molecular target: Cytochrome P450 2D6 (Homo sapiens, UniProt P10635); experiment: Inhibition of CYP2D6 (unknown origin); format: ADME
Chain of Cytochrome P450 2D6 (P10635 whole entry): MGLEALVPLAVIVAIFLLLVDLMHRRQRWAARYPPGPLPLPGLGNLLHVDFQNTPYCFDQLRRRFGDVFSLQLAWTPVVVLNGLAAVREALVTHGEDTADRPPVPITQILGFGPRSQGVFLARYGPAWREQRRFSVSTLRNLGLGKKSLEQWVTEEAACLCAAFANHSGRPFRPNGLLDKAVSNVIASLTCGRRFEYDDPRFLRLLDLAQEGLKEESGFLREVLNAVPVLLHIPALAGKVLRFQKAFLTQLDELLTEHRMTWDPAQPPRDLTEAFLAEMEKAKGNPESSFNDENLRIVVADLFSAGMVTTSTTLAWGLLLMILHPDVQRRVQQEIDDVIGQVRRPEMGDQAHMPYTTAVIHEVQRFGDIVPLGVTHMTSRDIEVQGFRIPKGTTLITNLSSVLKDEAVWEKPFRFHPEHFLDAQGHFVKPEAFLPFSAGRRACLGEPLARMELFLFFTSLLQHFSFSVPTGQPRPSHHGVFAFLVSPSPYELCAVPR

[13] = system: Ovis aries; experiment: Inhibition of Ascaris-induced airway bronchoconstriction in sheep assessed as inhibition of bronchoalveolar lavage fluid inflammation at 1 mg/kg, iv qd for 7 days; format: functional, organism-based; design: dose 1 mg/kg; settings: Lung
Outline: (§3)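 Sheep given 1 mg/kg iv once daily for 7 days before Ascaris suum allergen challenge. Early and late responses read as airway resistance above baseline, compared with each animal's historical untreated values. After the AHR measurement, three bronchi per sheep were lavaged for cell counts.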

[14] = Clearance in rat at 2 mg/kg, iv; format: ADME, organism-based; design: dose 2 mg/kg, route intravenous; settings: in vivo; outline: as §2
[15] = molecular target: T2, Prostaglandin D2 receptor 2 (Homo sapiens, UniProt Q9Y5Y4); experiment: Binding affinity to human CRTH2 receptor
T2 sequence (Q9Y5Y4 whole entry): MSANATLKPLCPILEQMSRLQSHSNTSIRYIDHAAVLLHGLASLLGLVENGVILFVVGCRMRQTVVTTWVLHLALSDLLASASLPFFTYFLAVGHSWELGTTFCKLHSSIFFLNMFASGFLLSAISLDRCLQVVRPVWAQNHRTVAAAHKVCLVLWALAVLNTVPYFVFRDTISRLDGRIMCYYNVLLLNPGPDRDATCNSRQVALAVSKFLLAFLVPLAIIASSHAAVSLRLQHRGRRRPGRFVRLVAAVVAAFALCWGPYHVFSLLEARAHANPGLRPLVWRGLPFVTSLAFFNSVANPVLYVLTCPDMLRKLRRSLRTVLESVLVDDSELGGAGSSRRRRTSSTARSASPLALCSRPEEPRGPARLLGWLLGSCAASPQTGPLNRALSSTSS
Outline: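 Competitive binding assay at human CRTH2, measuring displacement of tritium-labeled PGD2 by test compound; IC50 derived.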

[16] = system: Mus musculus; experiment: Antiallergic activity in house dust mite-induced allergic airway disease BALB/c mouse model assessed as reduction in airway inflammation at 40 mg/kg, po qd after 17 days; format: functional, organism-based; design: dose 40 mg/kg; outline: as §1
[17] = Oral bioavailability in dog at 10 mg/kg; format: ADME, organism-based, Canis lupus familiaris; settings: in vivo
[18] = system: Ovis aries; experiment: Inhibition of Ascaris-induced airway bronchoconstriction in sheep assessed as inhibition of late phase allergic airway bronchoconstriction at 1 mg/kg, iv qd for 7 days; format: functional, organism-based; design: dose 1 mg/kg; outline: as §3
[19] = Oral bioavailability in rat at 10 mg/kg; format: ADME, organism-based; settings: in vivo
[20] = molecular target: T3, Cytochrome P450 1A2 (Homo sapiens, UniProt P05177); experiment: Inhibition of CYP1A2 (unknown origin); format: ADME
T3 sequence (P05177 whole entry): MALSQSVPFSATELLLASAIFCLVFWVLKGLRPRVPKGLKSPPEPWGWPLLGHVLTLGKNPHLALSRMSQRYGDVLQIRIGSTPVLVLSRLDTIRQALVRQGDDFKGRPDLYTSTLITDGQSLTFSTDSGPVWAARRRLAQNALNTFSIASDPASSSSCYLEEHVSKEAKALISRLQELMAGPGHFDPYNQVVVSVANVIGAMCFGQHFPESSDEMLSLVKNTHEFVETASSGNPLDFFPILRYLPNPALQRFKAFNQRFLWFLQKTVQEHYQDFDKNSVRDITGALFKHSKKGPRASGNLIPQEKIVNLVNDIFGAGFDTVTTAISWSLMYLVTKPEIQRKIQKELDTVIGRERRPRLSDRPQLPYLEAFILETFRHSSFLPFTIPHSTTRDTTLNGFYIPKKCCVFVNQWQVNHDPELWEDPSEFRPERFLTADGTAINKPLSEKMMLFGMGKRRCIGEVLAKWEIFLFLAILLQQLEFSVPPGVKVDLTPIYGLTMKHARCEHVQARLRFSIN

- clearance [2]: 5.6 mL/min/kg
- Cmax [4]: 253 ng/mL
- Cmax [5]: 2970 ng/mL
- Papp [6]: 2.7 ×10⁻⁶ cm/s
- Vd [7]: 0.7 L/kg
- half-life [8]: 2.7 h
- pIC50 [9]: < 6.00
- bioavailability [10]: 35%
- pIC50 [12]: < 4.00
- clearance [14]: 18 mL/min/kg
- pIC50 [15]: 8.85
- bioavailability [17]: 32%
- bioavailability [19]: 20%
- pIC50 [20]: < 4.00
Structure (SMILES): Cc1c(-c2cn(C(C)C)c(=O)c3ccccc23)c2cc(F)ccc2n1CC(=O)O
- inhibition [1]: Active
- inhibition in vivo at 3 mg/kg [3]: 98%
- inhibition (INH) [11]: Not Active
- inhibition [13]: Active
- inhibition [16]: Active
- inhibition [18]: Active

From ChEMBL document CHEMBL3232705, “Discovery of isoquinolinone indole acetic acids as antagonists of chemoattractant receptor homologous molecule expressed on Th2 cells (CRTH2) for the treatment of allergic inflammatory diseases” (J Med Chem, 2014)
